Test results as given in ChEMBL document CHEMBL1132598, “Synthesis, corticotropin-releasing factor receptor binding affinity, and pharmacokinetic properties of triazolo-, imidazo-, and pyrrolopyrimidines and -pyridines” (J Med Chem, 1999).
pKi: −log10 of the molar value.

Experiments:
[1] = The clearance was measured in dogs after intravenous administration of 1 mg/kg dose; format: ADME, organism-based, Canis lupus familiaris; parameters: dose 1 mg/kg, route intravenous; conditions: dog, in vivo
Outline: (§1)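 Dogs (n = 4–6) received 1 mg/kg iv in an ethanol/PEG-based cosolvent vehicle. Plasma was extracted liquid–liquid and quantified by LC/MS/MS. Clearance, steady-state volume and elimination half-life were derived from the concentration–time curves.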

Canis familiaris = assay: The Plasma area under the compound concentration -time curve was measured in dogs after oral administration of 1 mg/kg dose; format: ADME, organism-based, Canis lupus familiaris; parameters: dose 1 mg/kg, route oral; conditions: dog, in vivo
[2] = Oral bioavailability in dog (dose 1 mg/kg); format: ADME, organism-based, Canis lupus familiaris; conditions: in vivo
[3] = Oral bioavailability in rat (dose 1 mg/kg); format: ADME, organism-based; conditions: in vivo
Outline: (§2)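 Rats were given a single 1 mg/kg oral dose, as a 0.25% methylcellulose suspension or as a solution in EtOH/PG (20:80). Animals were sacrificed at 30 min and 1, 2, 4, 8 and 16 h, with blood collected into EDTA. Plasma was separated by centrifugation and extracted liquid–liquid. Analysis was by LC/MS/MS. Each value is a single determination or the average of two.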

[4] = The Peak plasma concentration was measured in dogs after oral administration of 1 mg/kg dose; format: ADME, organism-based, Canis lupus familiaris; parameters: dose 1 mg/kg, route oral; conditions: dog
[5] = The Peak plasma concentration was measured in rats after oral administration of 1 mg/kg dose; format: ADME, organism-based; parameters: dose 1 mg/kg, route oral; conditions: rat; outline: as §2
[6] = The time reach to maximum Peak plasma concentration was measured in dogs after oral administration of 1 mg/kg dose; format: ADME, organism-based, Canis lupus familiaris; parameters: dose 1 mg/kg, route oral; conditions: dog
[7] = The Elimination half-life was measured in dogs after intravenous administration of 1 mg/kg dose; format: ADME, organism-based, Canis lupus familiaris; parameters: dose 1 mg/kg, route intravenous; conditions: dog, in vivo; outline: as §1
[8] = The volume of distribution at steady state was measured in dogs after intravenous administration of 1 mg/kg dose; format: ADME, organism-based, Canis lupus familiaris; parameters: dose 1 mg/kg, route intravenous; conditions: dog, in vivo, read-out: Vss; outline: as §1
[9] = target: T1, Corticotropin-releasing factor receptor 1 (Homo sapiens, UniProt P34998); assay: Binding affinity to recombinant human Corticotropin releasing factor receptor 1 (hCRF1) expressed in 293EBNA cells; format: cell-based
T1 sequence (P34998 whole entry): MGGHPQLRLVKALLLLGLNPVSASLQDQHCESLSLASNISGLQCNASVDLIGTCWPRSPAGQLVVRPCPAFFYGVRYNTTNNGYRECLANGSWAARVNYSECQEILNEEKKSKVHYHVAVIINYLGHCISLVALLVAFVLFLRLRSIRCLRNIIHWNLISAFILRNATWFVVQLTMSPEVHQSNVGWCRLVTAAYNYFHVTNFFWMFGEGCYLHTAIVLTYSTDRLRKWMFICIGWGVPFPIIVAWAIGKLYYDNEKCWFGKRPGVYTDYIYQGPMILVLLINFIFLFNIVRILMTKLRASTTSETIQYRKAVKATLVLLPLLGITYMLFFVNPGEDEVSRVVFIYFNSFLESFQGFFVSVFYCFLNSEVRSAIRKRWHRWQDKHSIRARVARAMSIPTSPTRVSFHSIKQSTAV

Rattus norvegicus = assay: The Plasma area under the compound concentration -time curve was measured in rats after oral administration of 1 mg/kg dose; format: ADME, organism-based; parameters: dose 1 mg/kg, route oral; conditions: in vivo; outline: as §2
[10] = The Brain concentration compared to plasma concentration in rats at steady state after intravenous infusion; conditions: rat, brain and plasma, read-out: B/P

SMILES | clearance [1] [mL/min/kg] | AUC T (Canis familiaris) [µM·h] | bioavailability [2] [%] | bioavailability [3] [%] | Cmax [4] [nM] | Cmax [5] [nM] | Tmax [6] [h] | half-life [7] [h] | Vd [8] [L/kg] | pKi [9] | AUC T (Rattus norvegicus) [µM·h] | Kp [10] | F [2] [%]
CCCCN(CC)c1nc(C)nc2c1nnn2-c1ccc(C(C)C)cc1Br | 9.25 | 0.824 | 18.4 | 26.5 | 141 | 49.2 | 1.25 | 26 | 7.54 | 8.12 | 0.471 | – | –
COCCN(Cc1ccccc1)c1nc(C)nc2c1nnn2-c1ccc(C(C)C)cc1Br | 8.72 | 0.366 | 7.3 | 15.5 | 39 | 12.5 | 0.8 | 46.7 | 24.7 | 8.30 | 0.137 | 0.2 | –
CCC(COC)Oc1nc(C)nc2c1nnn2-c1ccc(C(C)C)cc1Br (stereo not given) | – | – | – | 6 | – | 5.9 | – | – | – | 8.72 | 0.021 | – | –
COCCN(CCOC)c1nc(C)nc2c1nnn2-c1ccc(C(C)C)cc1Br | 7.97 | 0.914 | – | 17 | 308 | 30 | 0.67 | 33.2 | 15.6 | – | 0.098 | 0.6 | 30.7
CCC(COC)Nc1nc(C)nc2c1nnn2-c1ccc(C(C)C)cc1Br (stereo in doubt; 4x) | 7.38 | 3.14 | 53.1 | 21 | 546 | 30.7 | 0.5 | 19 | 10.1 | 8.21 | 0.146 | 0.6 | –
